Data taken from the array DNA melting data of Ke et al. (doi:10.1101/2024.01.08.574731).

Key:
[1] = folding enthalpy; higher = less favourable; fluorescence melt of hairpins on a sequencing array, two-state fit; settings: sodium 0.088 M
Outline: (§1)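 Melting temperature and folding enthalpy were derived from bootstrapped two-state fits. The fitted temperatures were raised by 9.35 °C to agree with UV melts, and four replicates were combined by inverse variance. The underlying data were Cy3 fluorescence images of library hairpins, with annealed Cy3 and quencher oligos, on a sequenced MiSeq flow cell in 50 mM Na-HEPES pH 8.0, 25 mM NaCl, taken in 2.5 °C steps up to 60 °C, normalised to pre-quench Cy3 and to control constructs.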

[2] = melting temperature; fluorescence melt of hairpins on a sequencing array, two-state fit, raised by 9.35 °C to match UV melts; settings: sodium 0.088 M
Outline: as §1

| Sequence | folding enthalpy [1] [kcal/mol] | Tm [2] [°C] |
| --- | --- | --- |
| GGGGACGGAAACACCCCC ((((..(....)..)))) | -22.6 | 34.8 |
| GTGAACGAAAGTTAGCAC ((((((....)))..))) | -12.5 | 29.1 |
| GTCGAGGAAACTCGAC ((((((....)))))) | -45.2 | 63.3 |
| GCTGCGCGAAAGCGTCGC ((..(((....)))..)) | -15.2 | 51.4 |
| CGAAGGCGGAAACGCTCG (((..(((....)))))) | -20.8 | 37.5 |
| GCGAGCTTTCGC ((((....)))) | -19.3 | 50.5 |
| GTCGTACGAAAGTAAGAC (((.(((....))).))) | -33.2 | 52.1 |
| GGCGATTCGAAAGAAGCC (((..(((....)))))) | -23.2 | 46.4 |
| GGTATAACGAAAGTTACC (((..(((....)))))) | -13.7 | 37.8 |
| GGGGCGTCGAAAGACCCC (((..(((....)))))) | -16.9 | 57.3 |
| GTATGCGGAAACGCATGC (.(((((....))))).) | -21.2 | 55.5 |
| GCTTAGGAAACTAAGC ((((((....)))))) | -31.7 | 52.7 |
| GATCCTAGAGAGGATC ((((((....)))))) | -35.4 | 48 |
| GCGTGCGAAAGCACCCGC ((((((....)))..))) | -10.1 | 43.7 |
| GGTTGGGAAACCAACC ((((((....)))))) | -42.9 | 60.4 |
| CGCGACGGAAACGTTGCG (((.(((....))).))) | -54.2 | 61 |
| GGTGCGACGAAAGTCACC (((..(((....)))))) | -16.5 | 42.5 |
| GCTCCCGAAAGGGGAAGC ((((((....)))..))) | -19.2 | 50 |
| GTCGAGCGAAAGCTTGAC (((.(((....))).))) | -35.4 | 63.9 |
| GTTTTAGGAAACTAGAAC (((.(((....))).))) | -11.5 | 27.9 |
| CGCGCCGGAAACGGGCG (((.(((....)))))) | -26.4 | 60.4 |
| GGAAGGGGAAACCCTTCC (((((((....))))))) | -35.1 | 64.4 |
| GACGCCGAAAGGCGTGTC ((((((....)))..))) | -8.76 | 66.9 |

| Sequence | folding enthalpy [1] [kcal/mol] | Tm [2] [°C] |
| --- | --- | --- |
| GTGCTGGGAAACTAGCAC (((((.(....).))))) | -41.3 | 54.3 |
| GCAGTGCGAAAGCACCGC ((.((((....)))).)) | -17.4 | 62 |
| GTGTTCGAAAGAAAGCAC ((((((....)))..))) | -12.8 | 27.5 |
| GTGGCTGGAAACGGCTAC ((.((.(....).)).)) | -24.2 | 44 |
| GTGCTAGGAAACTGGCAC ((((.((....)).)))) | -45.4 | 53.5 |
| GCACAAGGAAACCTGTGC (((((.(....).))))) | -34 | 50.5 |
| GCTCGGCGAAAGCACAGC (((..((....))..))) | -12.2 | 51.2 |
| GATCTCATAGGAGATC ((((((....)))))) | -38.1 | 51.2 |
| GATCGCGAAAGCGTCATC ((((((....)))..))) | -7.57 | 33.8 |
| GCTGGAGGAAACTCTAGC (((.(((....))).))) | -40.4 | 48.4 |
| GTTCCTCGAAAGAGTAAC (((.(((....))).))) | -27.6 | 34.1 |
| GTTGCCGGAAACGGTGAC ((..(((....)))..)) | -22.8 | 47.8 |
| GATCGCCAGTGCGATC ((((((....)))))) | -34.9 | 64.4 |
| GATCGTTATGACGATC ((((((....)))))) | -38.6 | 55.9 |
| GGGCTCACGAAAGTGCCC (((..(((....)))))) | -21 | 51.9 |
| GATCAGGTTACTGATC ((((((....)))))) | -38.2 | 57.6 |
| GGTACAGGAAACTGTGTC (..((((....))))..) | -17.6 | 28.9 |
| GCGTGTGGAAACGCATGC ((.((.(....).)).)) | -23.4 | 47.4 |
| GCCCTTGAAAAAGGGC ((((((....)))))) | -36 | 68 |
| GATCGTTAAAACGATC ((((((....)))))) | -35.6 | 54.5 |
| GAGAGCGAAAGCTTGCTC ((((((....)))..))) | -10.4 | 35.5 |
| GTCTCTGCGAAAGCAGAC (((..(((....)))))) | -8.28 | 34.3 |
| GGGCAATCGAAAGATCCC (((..(((....)))))) | -21.5 | 34 |

| Sequence | folding enthalpy [1] [kcal/mol] | Tm [2] [°C] |
| --- | --- | --- |
| GCGCCCGGAAACGGACGC (((.(((....))).))) | -47 | 66.1 |
| GCAAGTTCGAAAGAATGC (((..(((....)))))) | -11.8 | 27.3 |
| GATCTCCAATGAGATC ((((((....)))))) | -34.2 | 51.3 |
| GTGCCCGAAAGGGTTCAC ((((((....)))..))) | -11.8 | 41.1 |
| GGCGACGGAAACGTTGCC (((.(((....))).))) | -48.8 | 65 |
| GCCATGCGAAAGCGTAGC ((.(.((....)).).)) | -11.2 | 37 |
| GCGGAGCGAAAGCAGCGC (((..((....))..))) | -17.1 | 58 |
| GGTCCTGGAAACAGGATC (.(((((....))))).) | -31.8 | 51 |
| GCTTCAGCGAAAGCTAGC (((..(((....)))))) | -9.89 | 41.2 |
| GACGACGAAAGTCTGGTC ((((((....)))..))) | -21.8 | 41.2 |
| GCGCCACGAAAGTGCCGC (((.(((....))).))) | -26.9 | 56.3 |
| GCAACCGAAAGGTGTGC ((((((....))).))) | -23.2 | 52.4 |
| GTGTAAGCGAAAGCTCAC (((..(((....)))))) | -19.3 | 44.9 |
| CGCGGAAGCATCCGCG ((((((....)))))) | -27.5 | 60.3 |
| GACTCGGCGAAAGCCGTC (((..(((....)))))) | -4.78 | 36.2 |
| GCATTGCGAAAGCTACGC ((.(.((....)).).)) | -14 | 39.1 |
| GATCGCGAAAGCGAGATC ((((((....)))..))) | -13.8 | 60.6 |
| GCAGGAGGAAACTCTTGC (((.(((....))).))) | -34.8 | 46.7 |
| GATCCTGTGGAGGATC ((((((....)))))) | -31.8 | 51.8 |
| GTTGTCGAAAGACAAAC ((((((....))).))) | -14.2 | 48.9 |
| GATCTTACAAAAGATC ((((((....)))))) | -26.4 | 39.6 |
| GGGGTGGAAACACCCC ((((((....)))))) | -38.9 | 68.8 |
| GATCGAGGGGTCGATC ((((((....)))))) | -4.35 | 45.6 |

| Sequence | folding enthalpy [1] [kcal/mol] | Tm [2] [°C] |
| --- | --- | --- |
| GATCGAGTTCTCGATC ((((((....)))))) | -39.6 | 55.9 |
| GGTGGCGGAAACGTCACC ((((.((....)).)))) | -48.2 | 63.3 |
| GGCCTAGGAAACTAGACC ((.((((....)))).)) | -28.6 | 40.6 |
| CGTTTACGGAAACGTACG (((..(((....)))))) | -19.2 | 40.1 |
| GTGAGCGAAAGCTCGCAC ((((((....)))..))) | -11.7 | 55.1 |
| GGGGGAGGAAACTTCCCC ((((.((....)).)))) | -47.8 | 54.4 |
| GATCTCAGGGAGATC ((((((...)))))) | -29.5 | 54.5 |
| GTCAGCGGAAACGTTGAC ((((.((....)).)))) | -43.5 | 52.9 |
| GATCGGGGTCCCGATC ((((((....)))))) | -39.5 | 61 |
| GACAGCGAAAGCTGAGTC ((((((....)))..))) | -8.14 | 39.2 |
| GAGTCTGGAAACGGACTC (((((.(....).))))) | -40.4 | 52.3 |
| GACAACGAAAGTTGGTC ((((((....))).))) | -19.7 | 53.1 |
| GCGATATCGAAAGATCGC (((..(((....)))))) | -30.7 | 50.1 |
| GACCCTGGAAACAGGGTC (((((((....))))))) | -36.9 | 67.7 |
| GATCTCAGGAGAGATC ((((((....)))))) | -34.7 | 50.8 |
| GCATGGCGAAAGCTGTGC (((..((....))..))) | -31.6 | 59.9 |
| GTTGCGGGAAACCGTAGC (.(.(((....))).).) | -24.5 | 36.1 |
| GATCGTATGTACGATC ((((((....)))))) | -37.7 | 56.8 |
| GATCGTCTACACGATC ((((((....)))))) | -39.8 | 53.9 |
| GCTTAGGGAAACCTAAGC (((((((....))))))) | -34 | 59.8 |
| GAAACGGGAAACTGTTTC (((((.(....).))))) | -27.5 | 44.9 |
| GAAATCGGAAACGACTTC (((.(((....))).))) | -24.8 | 32.4 |
| GCGGGGATCCGC ((((....)))) | -19.9 | 68.9 |
